According to ChEMBL document CHEMBL1124534, “Synthesis, mechanism of action, and biological evaluation of mitosenes” (1989):
Converted amounts (≈) assume the structure as drawn.

Tests used:
[1] = system: Mus musculus; assay: Median survival time in days for antitumor activity against P388 Leukemia in CD2 mice at fractioned dose treatment of 3 mg/kg; format: functional
In short: (§1)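 P388 leukemia-bearing mice were dosed intraperitoneally once daily for 9 consecutive days (fractioned schedule). The read-out was median survival time in days, reported alongside %T/C and % body weight change.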

[2] = system: Mus musculus; assay: Percent T/C ([…]) for antitumor activity against P388 Leukemia in CD2 mice at fractioned dose treatment of 3 mg/kg; format: functional
In short: (§2)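 Mouse P388 leukemia model. Drugs were given intraperitoneally, either as a single injection or once daily for 9 consecutive days (fractioned schedule). Outcomes were median survival time in days, %T/C, and % body weight change.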

[3] = system: Mus musculus; assay: Compound (40 mg/Kg) was evaluated in vivo for antitumor activity against MAC 16 in female NMRI mice on day 29 and ratio of tumor weight of treated to that of control was determined; format: functional
[4] = system: A204; assay: In vitro antitumor activity against A204 rhabdomyosarcoma tumor cell line was determined; format: functional; conditions: Homo sapiens, read-out: ID50 (the source's name)
In short: (§3)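 Cell growth inhibition in vitro measured by the PIT method, with mitomycin C as positive reference.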

[5] = system: Mus musculus; assay: Mean relative body weight change of treated / mean relative body weight change of control when compound (2 mg/kg/day) administered to inhibit growth of human tumor xenograft GXF 97 was reported at day 21 in nude mice; format: functional
[6] = system: Mus musculus; assay: Percentage change in body weight [(day 6 - day 1)/ day 1] for antitumor activity against P388 Leukemia in CD2 mice at fractioned dose treatment of 1 mg/kg; format: functional; in short: as §2
[7] = system: Mus musculus; assay: Body wieght treated/body weight untreated controls of compound (6 mg/kg) was evaluated in vivo for antitumor activity against MAC 16 in female NMRI mice on day 12; format: functional
[8] = system: Mus musculus; assay: Compound (40 mg/Kg) was evaluated in vivo for antitumor activity against MAC 16 in female NMRI mice on day 12 and ratio of tumor weight of treated to that of control was determined; format: functional
[9] = system: Mus musculus; assay: Compound (6 mg/Kg) was evaluated in vivo for antitumor activity against MAC 13 in female NMRI mice on day 2 and ratio of tumor weight of treated to that of control was determined
[10] = system: WiDr; assay: In vitro antitumor activity against WiDr colon carcinoma tumor cell line was determined; format: functional; conditions: Homo sapiens, read-out: ID50 (the source's name); in short: as §3
[11] = system: Mus musculus; assay: Percent change in body weight [(day 6 - day 1)/ day 1] when P388 Leukemic CD2 mice were treated with a compound (6 mg/Kg); format: functional
[12] = system: Mus musculus; assay: Ability of administered compound (2 mg/kg/day) to inhibit growth of human tumor xenograft GXF 97 was assessed on day 21 in nude mice
[13] = system: Mus musculus; assay: Percent inhibition of compound (50 mg/Kg) was evaluated in vivo for antitumor activity against MAC 13 in female NMRI mice on day 29; format: functional
In short: (§4)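 MAC 13 in female NMRI mice. Drugs were given in arachis oil BP by ip route on day 2 or day 29. % inhibition was derived from treated/untreated control tumor weight (volume); a negative value indicates stimulation.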

[14] = system: Mus musculus; assay: Percent T/C ([…]) for antitumor activity against P388 Leukemia in CD2 mice at a single dose treatment of 6 mg/kg; format: functional
In short: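 P388 leukemia mice given a single intraperitoneal injection. Median survival time (days) and body weight change were recorded. %T/C was derived from the survival of treated versus control mice.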

[15] = system: Mus musculus; assay: Body wieght treated/body weight untreated controls of compound (6 mg/kg) was evaluated in vivo for antitumor activity against MAC 16 in female NMRI mice on day 4; format: functional
[16] = system: Mus musculus; assay: Ability of intravenously administered compound (2 mg/kg, single dose) to inhibit growth of human tumor xenograft GXF 97 was assessed on day 28 in nude mice
[17] = system: Mus musculus; assay: Mean relative body weight change of treated / mean relative body weight change of control when compound (2 mg/kg/day) administered to inhibit growth of human tumor xenograft GXF 97 was reported at day 14 in nude mice; format: functional
[18] = system: Mus musculus; assay: Relative tumor size on day 28 was reported when compound (2 mg/kg/day) administered to inhibit growth of human tumor xenograft GXF 97 in nude mice; format: functional
In short: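 GXF 97 human gastric xenograft grown subcutaneously in nude mice for 24 days, then mice randomized; treatment began 1 day later. Fractioned ip injections on days 1-4, or single iv injection on day 1; 4-5 mice per group. Tumor size from length and width; relative tumor size (% of controls) read at day 28.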

[19] = system: L1210; assay: In vitro antitumor activity against L1210 lymphocytic leukemia tumor cell line was determined; format: functional; conditions: Mus musculus, read-out: ID50 (the source's name)
In short: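 Inhibition of L1210 leukemia colony formation in vitro, with mitomycin C as positive reference.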

[20] = system: Mus musculus; assay: Median survival time in days for antitumor activity against P388 Leukemia in CD2 mice at fractioned dose treatment of 1 mg/kg; format: functional; in short: as §1
[21] = system: Mus musculus; assay: Percent inhibition of compound (6 mg/kg) was evaluated in vivo for antitumor activity against MAC 13 in female NMRI mice on day 2; format: functional; in short: as §4
[22] = system: Mus musculus; assay: Ability of administered compound (2 mg/kg/day) to inhibit growth of human tumor xenograft GXF 97 was assessed on day 14 in nude mice
[23] = system: Mus musculus; assay: Percent T/C ([…]) for antitumor activity against P388 Leukemia in CD2 mice at fractioned dose treatment of 1 mg/kg; format: functional
In short: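 P388 leukemia mice dosed intraperitoneally once daily for 9 consecutive days. Median survival time (days) and body weight change were recorded. %T/C was based on survival of treated versus control mice.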

[24] = system: Mus musculus; assay: Median survival time in days for antitumor activity against P388 Leukemia in CD2 mice at a single dose treatment of 6 mg/kg; format: functional
In short: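 P388 leukemia-bearing mice were given one intraperitoneal injection. The read-out was median survival time in days, reported alongside %T/C and % body weight change.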

[25] = system: Mus musculus; assay: Mean relative body weight change of treated / mean relative body weight change of control when compound (2 mg/kg/day) administered to inhibit growth of human tumor xenograft GXF 97 was reported at day 28 in nude mice; format: functional
[26] = system: Mus musculus; assay: Percentage change in body weight [(day 6 - day 1)/ day 1] for antitumor activity against P388 Leukemia in CD2 mice at fractioned dose treatment of 3 mg/kg; format: functional; in short: as §2
[27] = system: Mus musculus; assay: Compound (6 mg/Kg) was evaluated in vivo for antitumor activity against MAC 16 in female NMRI mice on day 4 and ratio of tumor weight of treated to that of control was determined; format: functional

`CO[C@@]12[C@H](COC(N)=O)C3=C(C(=O)C(C)=C(N)C3=O)N1C[C@@H]1N[C@@H]12` [MITOMYCIN] showed an MST [1] of 21 days, a T/C [2] of 191% and a T/C [3] of 7.4%. The IC50 [4] was 0.02 µg/mL (≈ 0.0598 µM), the BWC [5] was 108.5% and the BWC [6] was -5.4%. The BW [7] was 96%, the T/C [8] was 81% and the T/C [9] was 11.6%. For the same compound, the IC50 [10] was 0.031 µg/mL (≈ 0.0927 µM), the BWC [11] was -18.1% and the T/C [12] was 4.1%. The I [13] was 92.6%, the T/C [14] was 191% and the BW [15] was 106%. For the same compound, the T/C [16] was 2.6%, the BWC [17] was 108.9% and the “Relative TS” value [18] was 17%. It also gave an IC50 [19] of 0.031 µg/mL (≈ 0.0927 µM), an MST [20] of 34 days and an I [21] of 88.4%. The T/C [22] was 9.9%, the T/C [23] was 309% and the MST [24] was 21 days. It also gave a BWC [25] of 108.4%, a BWC [26] of -8% and a T/C [27] of 60%.
